Test [1] has as its target T1, RAC-alpha serine/threonine-protein kinase (Homo sapiens, UniProt P31749). The test can be described thus: Inhibition of AKT1 in human BT474 cells assessed as phosphorylation of GSK3. In kind it is cell-based, BT-474.
The target in test [2] is T1, RAC-alpha serine/threonine-protein kinase. The test can be described thus: Inhibition of full length AKT1.
The target of test [3] is Rho-associated protein kinase 1 (Homo sapiens, UniProt Q13464). The test can be described thus: Inhibition of ROCK1.
Sequence of Rho-associated protein kinase 1 (Q13464 whole entry): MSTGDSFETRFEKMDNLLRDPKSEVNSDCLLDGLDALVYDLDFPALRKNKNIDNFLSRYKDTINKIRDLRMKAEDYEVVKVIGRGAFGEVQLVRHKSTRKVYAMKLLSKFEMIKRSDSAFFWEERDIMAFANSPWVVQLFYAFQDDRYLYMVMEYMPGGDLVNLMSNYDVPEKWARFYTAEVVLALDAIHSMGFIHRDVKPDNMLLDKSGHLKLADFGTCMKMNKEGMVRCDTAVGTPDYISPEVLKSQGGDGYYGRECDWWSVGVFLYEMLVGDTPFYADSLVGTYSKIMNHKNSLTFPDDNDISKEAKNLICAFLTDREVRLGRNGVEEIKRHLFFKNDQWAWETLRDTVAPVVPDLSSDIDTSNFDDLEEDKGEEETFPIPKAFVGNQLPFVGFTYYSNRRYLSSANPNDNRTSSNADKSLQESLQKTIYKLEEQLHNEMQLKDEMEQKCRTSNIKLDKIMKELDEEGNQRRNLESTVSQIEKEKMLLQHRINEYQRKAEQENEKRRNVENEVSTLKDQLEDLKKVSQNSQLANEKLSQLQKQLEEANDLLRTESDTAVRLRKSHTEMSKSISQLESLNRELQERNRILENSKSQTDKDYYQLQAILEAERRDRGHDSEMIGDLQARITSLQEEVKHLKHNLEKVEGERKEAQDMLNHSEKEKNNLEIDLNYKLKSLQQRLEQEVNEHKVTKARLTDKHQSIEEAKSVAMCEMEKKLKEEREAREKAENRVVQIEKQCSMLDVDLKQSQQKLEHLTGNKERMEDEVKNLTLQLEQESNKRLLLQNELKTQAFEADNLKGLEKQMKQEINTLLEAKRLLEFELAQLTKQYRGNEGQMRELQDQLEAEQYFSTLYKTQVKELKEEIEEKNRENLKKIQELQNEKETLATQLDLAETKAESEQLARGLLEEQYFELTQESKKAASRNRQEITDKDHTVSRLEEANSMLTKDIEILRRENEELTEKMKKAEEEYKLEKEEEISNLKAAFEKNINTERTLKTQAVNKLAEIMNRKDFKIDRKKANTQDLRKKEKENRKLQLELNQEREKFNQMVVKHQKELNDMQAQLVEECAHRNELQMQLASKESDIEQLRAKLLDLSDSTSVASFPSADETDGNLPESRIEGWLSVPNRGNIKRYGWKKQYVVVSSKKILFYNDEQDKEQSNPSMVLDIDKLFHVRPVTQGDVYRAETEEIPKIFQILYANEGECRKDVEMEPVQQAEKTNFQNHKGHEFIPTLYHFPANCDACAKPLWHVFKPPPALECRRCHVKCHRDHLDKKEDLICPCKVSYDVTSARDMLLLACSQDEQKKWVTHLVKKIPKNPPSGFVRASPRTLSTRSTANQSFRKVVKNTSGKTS
Test [4] is described as follows: Selectivity ratio of IC50 for ROCK1 to IC50 for AKT1.
Test [5] deals with T1, RAC-alpha serine/threonine-protein kinase. The test can be described thus: Inhibition of truncated AKT1. The method in brief: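 AKT1 construct truncated to lack the PH domain. IC50 measured with ATP at or below its Km. At least two determinations (n ≥ 2).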

Our source for the IC50 and Ratio IC50 values is ChEMBL document CHEMBL1153241, “2,3,5-Trisubstituted pyridines as selective AKT inhibitors-Part I: Substitution at 2-position of the core pyridine for ROCK1 selectivity” (Bioorg Med Chem Lett, 2010).

Structures are written as SMILES.

T1 sequence (P31749 whole entry): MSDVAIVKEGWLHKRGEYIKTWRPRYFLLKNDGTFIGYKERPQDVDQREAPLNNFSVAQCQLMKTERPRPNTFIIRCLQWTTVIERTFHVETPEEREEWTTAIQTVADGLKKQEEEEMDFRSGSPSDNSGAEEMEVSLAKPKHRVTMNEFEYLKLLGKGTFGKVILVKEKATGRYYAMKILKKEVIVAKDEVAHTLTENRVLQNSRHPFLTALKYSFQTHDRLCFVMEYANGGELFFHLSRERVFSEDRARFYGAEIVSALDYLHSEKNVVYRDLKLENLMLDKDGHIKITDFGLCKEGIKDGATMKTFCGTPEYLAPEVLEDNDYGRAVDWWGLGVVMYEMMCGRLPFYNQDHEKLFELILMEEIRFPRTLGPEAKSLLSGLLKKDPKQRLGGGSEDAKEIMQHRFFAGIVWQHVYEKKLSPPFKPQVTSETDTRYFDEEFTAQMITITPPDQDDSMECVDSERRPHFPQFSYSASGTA

A word on the IC50: it is the midpoint of a concentration-inhibition curve. As for `Cc1n[nH]c2ccc(-c3cc(OC[C@@H](N)Cc4c[nH]c5cccnc45)cnc3-c3ccoc3)cc12`, the IC50 in test [1] came out at 4300 nM; in test [2], 10 nM.

Take `Cc1n[nH]c2ccc(-c3cc(OC[C@@H](N)Cc4ccccc4)cnc3C#CCCO)cc12`: the IC50 in test [3] is over 10000 nM; in test [2], 720 nM.

As to `Cc1n[nH]c2ccc(-c3cc(OC[C@@H](N)Cc4ccccc4)cnc3-c3cccc(O)c3)cc12`, the IC50 in test [3] is over 10000 nM; in test [2] it was 79 nM.

Consider `Cc1n[nH]c2ccc(-c3cc(OC[C@@H](N)Cc4ccccc4)cnc3-c3ccccc3)cc12`, for which, in test [4], the Ratio IC50 was over 200. Besides, the results for the IC50 in test [3] and in test [2] were over 10000 nM and 50 nM, respectively.

On to `Cc1n[nH]c2ccc(-c3cc(OC[C@@H](N)Cc4c[nH]c5cc(F)ccc45)cnc3-c3ccoc3)cc12`, for which the results for the IC50 in test [1] and in test [2] were 220 nM and 0.8 nM, respectively.

Turning to `Cc1n[nH]c2ccc(-c3cc(OC[C@@H](N)Cc4ccccc4)cnc3-c3ccc(O)cc3)cc12`, the results for the IC50 in test [3] and in test [2] were 1400 nM and 500 nM, respectively.

In the case of `Cc1n[nH]c2ccc(-c3cc(OC[C@@H](N)Cc4ccccc4)cnc3-c3cc(Cl)ccc3O)cc12`, the Ratio IC50 in test [4] is over 2000. Besides, the IC50 in test [3] was 7600 nM; in test [2], 3 nM.

`Cc1n[nH]c2ccc(-c3cc(OC[C@@H](N)Cc4c[nH]c5ccc(F)cc45)cnc3-c3ccoc3)cc12`: the IC50 in test [1] is 360 nM; in test [2] it was 1 nM.

In the case of `Cc1n[nH]c2ccc(-c3cc(OC[C@@H](N)Cc4c[nH]c5ncccc45)cnc3-c3ccoc3)cc12`, the IC50 in test [1] was 930 nM; in test [2] it was 8 nM.

On to `Cc1n[nH]c2ccc(-c3cc(OC[C@@H](N)Cc4ccccc4)cnc3-c3ccsc3)cc12`, for which the IC50 in test [3] amounted to 6000 nM; in test [2], 50 nM.

Regarding `Cc1n[nH]c2ccc(-c3cc(OC[C@@H](N)Cc4ccccc4)cnc3-c3ccco3)cc12`, the results for the IC50 in test [3] and in test [5] were 1290 nM and 790 nM, respectively.

As for `Cc1n[nH]c2ccc(-c3cc(OC[C@@H](N)Cc4c[nH]c5c(F)cccc45)cnc3-c3ccoc3)cc12`, the results for the IC50 in test [1] and in test [2] were 260 nM and 1 nM, respectively.

Take `Cc1n[nH]c2ccc(-c3cc(OC[C@@H](N)Cc4ccccc4)cnc3-c3cccs3)cc12`: the IC50 in test [3] came out at 2500 nM; in test [2], 79 nM.

Consider `COc1ccccc1-c1ncc(OC[C@@H](N)Cc2ccccc2)cc1-c1ccc2[nH]nc(C)c2c1`, for which the IC50 in test [3] was over 10000 nM; in test [2], 100 nM.

Take `Cc1n[nH]c2ccc(-c3cc(OC[C@@H](N)Cc4ccccc4)cnc3C#CC(C)(C)O)cc12`: the IC50 is over 10000 nM in test [3] and 10500 nM in test [5].

Consider `Cc1n[nH]c2ccc(-c3cc(OC[C@@H](N)Cc4c[nH]c5ccncc45)cnc3-c3ccoc3)cc12`, for which the IC50 in test [1] was determined as 6800 nM; in test [2], 13 nM.

As to `Cc1n[nH]c2ccc(-c3cc(OC[C@@H](N)Cc4c[nH]c5ccccc45)cnc3-c3ccoc3)cc12`, the IC50 in test [1] was 500 nM.

Regarding `Cc1n[nH]c2ccc(-c3cc(OC[C@@H](N)Cc4ccccc4)cnc3-c3ccoc3)cc12`, the IC50 stood at 5200 nM in test [3] and 10 nM in test [2].

As for `Cc1n[nH]c2ccc(-c3cc(OC[C@@H](N)Cc4ccccc4)cnc3-c3cc(F)cc(F)c3O)cc12`, the IC50 in test [3] is over 10000 nM; in test [2], 63 nM.

In the case of `Cc1n[nH]c2ccc(-c3cc(OC[C@@H](N)Cc4ccccc4)cnc3-c3ccccc3O)cc12`, the IC50 worked out at 9500 nM in test [3] and 15 nM in test [2].

For the compound `Cc1occc1-c1ncc(OC[C@@H](N)Cc2c[nH]c3ccccc23)cc1-c1ccc2[nH]nc(C)c2c1`, the IC50 amounted to 84 nM in test [1] and 0.8 nM in test [2].

For the compound `Cc1n[nH]c2ccc(-c3cc(OC[C@@H](N)Cc4ccccc4)cnc3-c3cc(F)ccc3O)cc12`, the IC50 in test [3] was 9800 nM; in test [5], 10 nM.

In the case of `Cc1n[nH]c2ccc(-c3cc(OC[C@@H](N)Cc4ccccc4)cnc3-c3ccc[nH]3)cc12`, the values for the IC50 in test [3] and in test [2] were over 10000 nM and 15 nM, respectively.
